sPLA2-III inh – Blocks human group III sPLA2 activity | Q9NZ20 | QFRET BODIPY PC-A2 liposome hydrolysis, fluorescence | 370,000 compounds, 0.56% hits | inhibition, % at 12.2 µM;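 active = inhibition above mean plus 3 SD of compounds lying within the high and low control bounds, cut at about 19% in these data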;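 note: 0% = median of test compound wells and 100% = no enzyme DMSO wells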
Calb FLC – C. albicans growth modulation with fluconazole; C. albicans CaCi-2 + fluconazole, Alamar Blue growth, 48 h; 300,000 compounds, 0.57% hits; AID 1979; growth inhibition, % (concentration not given with the values);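 active = growth inhibition above about 58% in most replicates, limit read from the data, passing the limit was not always enough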;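 note: all wells also contain fluconazole at 8 µg/ml as a sub-toxic cotreatment; 0% = median of DMSO wells and 100% = median of geldanamycin control wells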
ASAP1 inh – inhibitors of human ASAP1 ArfGAP activity | inhibition, % at 16.5 µM | ASAP1-stimulated ARF1 GTP hydrolysis, GDP FP detection | 360,000 compounds, 0.19% hits | Q9ULH1; in the data active = inhibition above about 25%;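 note: 0% = vehicle with enzyme and substrate and 100% = no enzyme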
Target sequence (Q9ULH1 325-724 limits assumed): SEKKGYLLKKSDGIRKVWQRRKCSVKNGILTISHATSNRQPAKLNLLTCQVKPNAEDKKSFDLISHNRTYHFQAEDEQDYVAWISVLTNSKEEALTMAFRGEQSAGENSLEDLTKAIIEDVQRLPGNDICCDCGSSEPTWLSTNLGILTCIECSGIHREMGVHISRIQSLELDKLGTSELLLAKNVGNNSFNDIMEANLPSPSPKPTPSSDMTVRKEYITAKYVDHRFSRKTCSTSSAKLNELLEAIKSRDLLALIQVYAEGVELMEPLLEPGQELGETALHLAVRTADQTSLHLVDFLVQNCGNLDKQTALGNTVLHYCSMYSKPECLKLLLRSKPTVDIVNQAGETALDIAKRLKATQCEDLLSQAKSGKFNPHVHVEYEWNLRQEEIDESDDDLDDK
ARFGAP1 inh – rat ARFGAP1 inhibition; 360,000 compounds, 0.26% hits; Arfgap1-stimulated ARF1 GTP hydrolysis, GDP FP detection; Q62848; inhibition, % at 16.5 µM;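 active = inhibition above a per-plate limit, mean inhibition of low control wells plus 3 SD, cut at about 25% in these data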;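 note: 0% = DMSO wells with enzyme and 100% = wells lacking Arfgap1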
Target sequence (Q62848 1-136 limits assumed): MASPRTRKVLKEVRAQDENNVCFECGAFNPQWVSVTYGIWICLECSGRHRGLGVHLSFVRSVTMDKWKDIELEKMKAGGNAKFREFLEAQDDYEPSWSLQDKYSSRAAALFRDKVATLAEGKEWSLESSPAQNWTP
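Replicates: Single well per compound | Assay system: Truncated rat Arfgap1 GAP domain | Control set: No-Arfgap1 wells (100%) versus DMSO full-reaction wells (0%) | Times: Enzyme reaction 120 min at 25 °C after 20 min preincubation | Reagent: Human ARF1(Δ1-17)-GTP substrate | Measured by: Tracer-displacement fluorescence polarization with EDTA stop, 620/688 nm | Measure: Percent inhibition of Arfgap1-stimulated GTP hydrolysis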
SKKanGAS inh – SKKanGAS growth inhibition; S. pyogenes SKKanGAS, kanamycin growth, BacTiter-Glo, 6 h; inhibition, % at 7.5 µM; 300,000 compounds, 1.3% hits;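 active = mean replicate score, as percent of positive control median, at least 50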;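 note: strain carries kanamycin resistance gene driven by streptokinase promoter and grows in 40 µg/ml kanamycin; loss of luminescence reflects streptokinase promoter inhibition or plain growth inhibition; 0% = median of DMSO wells and 100% = positive control at its reference dose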
sPLA2 confirm – human GIII-sPLA2 inhibition, confirmation. shares compounds with sPLA2-III inh. recombinant hGIII-sPLA2, BODIPY PC-A2 QFRET fluorescence. inhibition, % at 12.2 µM. 2,000 compounds, 34% hits;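 active = mean inhibition across triplicates above the hit cutoff set in the earlier primary screen, cut at about 19% in these data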;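 note: 0% = enzyme with DMSO and 100% = DMSO wells lacking enzyme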
535nm interf – counter-screen for HGIII-sPLA2 inhibitors: 535nm fluorescence interference; AID 743282; BODIPY FL product fluorescence interference, QFRET; shares compounds with sPLA2-III inh; 2,000 compounds, 8.5% hits; inhibition, % at 12.2 µM;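 active = average inhibition above the solvent-only control mean plus 3 SD, cut at about 6% in these data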;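 note: 0% = DMSO with substrate plus product and 100% = DMSO with substrate alone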
535nm interf DR – counter-screen for HGIII-sPLA2 inhibitors: 535nm fluorescence interference, dose response; shares compounds with sPLA2-III inh; BODIPY FL product fluorescence interference, cell-free; IC50, µM; 240 tested, under 10 active;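 active = IC50 at or below 10 µM; inactive = IC50 above 10 µM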
* hit, by the source's call; / = no result given. A selection: hits, their analogues and other compounds. The true share with any hit is near 2.3%.

SMILES	sPLA2-III inh	Calb FLC	ASAP1 inh	ARFGAP1 inh	SKKanGAS inh	sPLA2 confirm	535nm interf	others
CN(C)S(=O)(=O)c1ccc(C(=O)Nc2nnc(-c3cccs3)o2)cc1	-3.1	9.6	-12.4	-3.8	-2.0	/	/
O=S(=O)(c1cccs1)N1CCC(c2cn3ccccc3n2)CC1	1.7	/	/	/	/	/	/
Clc1ccc(-c2noc(CN(Cc3ccccn3)CC3CCCO3)n2)cc1 (stereo unspecified)	-6.4	-3.3	0.5	3.5	23.6	/	/
COc1ccc(NC(=O)C(c2ccccc2F)n2c(=O)c(-c3cc4ccccc4[nH]3)nc3ccccc32)cc1 (stereo unspecified)	-10.8	/	4.5	8.6	/	/	/
COCCCNC(=O)C[C@H]1C[C@@]2(C(=O)OC)C(=C[C@H](C3CCCC3)O[C@@H]2C)N(Cc2cccc3ccccc23)C1=O	-19.0	/	/	/	/	/	/
C[C@H](O)[C@@H]1CN2CCc3c([nH]c4c(-c5ccccc5)cccc34)[C@@H]2C[C@@H]1N(C)C(=O)c1ccco1	1.9	/	/	/	/	/	/
COC(=O)[C@]12C[C@H](CC(=O)NCc3cccc4ccccc34)C(=O)N(Cc3ccc(Cl)cc3Cl)C1=C[C@H](C(C)(C)C)O[C@@H]2C	-9.4	/	/	/	/	/	/
CC(C)C(=O)Nc1ccc(C(=O)NNC(=S)NC(=O)c2ccccc2[N+](=O)[O-])cc1	20.7*	-13.9	1.2	0.8	2.0	18.2	-3.7
CCn1cnc2cc(NCc3ccc(OC)cc3)ccc21	3.2	-18.1	3.0	-0.8	-2.3	/	/
Cn1c(-c2cccc3ccccc23)n[nH]c1=S	19.9*	9.7	11.1	10.2	-3.3	5.4	-3.8
C=CCn1c(=S)[nH]c2ccc(Br)cc2c1=O	20.1*	/	2.5	-7.4	6.1	21.1*	2.4
COC(=O)[C@]12C[C@H](CC(=O)NCC3CCCCC3)C(=O)N(Cc3ccc4c(c3)OCO4)C1=C[C@H](COCc1ccccc1)O[C@@H]2C	-8.6	/	4.3	-7.4	/	/	/
CC(C)NC(=S)N/N=C/c1ccc2c(c1)OCCO2	19.2*	-1.7	3.5	-11.9	-19.0	17.9	-4.9
Cc1nc2c(C)cccn2c1/C(O)=C1\C(=O)C(=O)N(CCN(C)C)C1c1ccccc1 (stereo unspecified)	19.9*	1.2	0.0	2.9	-2.6	5.5	-0.2
CCCCn1c(-c2cccnc2)n[nH]c1=S	22.0*	2.7	2.8	6.1	5.4	9.4	-5.0
COc1ccc(C(=O)NC(=S)NNC(=O)c2ccc(NC(=O)C(C)C)cc2)cc1	25.9*	33.9	13.0	-10.5	56.8*	27.0*	-5.2
CC(C)Oc1cccc(-c2n[nH]c(=S)n2N=Cc2ccc(OCc3ccccc3)cc2)c1	-19.7	/	/	/	/	/	/
CC(=NNC(=S)Nc1cccc(Cl)c1)c1ccccn1	20.1*	/	-4.3	-3.8	/	38.5*	3.7
O=C(NNC(=S)Nc1ccccc1Cl)c1ccccc1Br	22.4*	23.7	-3.9	12.9	6.8	25.9*	5.8
S=C(N/N=C/c1cccs1)NC1CC2CCC1C2 (stereo unspecified)	27.6*	27.1	-13.6	-11.2	42.9	36.2*	2.6	535nm interf DR=>122
COCCCNC(=S)N/N=C/c1ccc2c(c1)OCO2	23.8*	-8.8	1.9	2.4	-1.4	12.4	-2.7
CCCCN(CC)S(=O)(=O)c1ccc(C(=O)N=c2sc3cc(NC(C)=O)ccc3n2C)cc1	20.2*	-14.9	8.0	1.0	0.2	-27.7	-12.7
CCCC[C@@H]1C(=O)N2N=Cc3cc(C)c(C)cc3[C@H]2N2N=Cc3cc(C)c(C)cc3[C@@H]12	20.5*	/	/	/	/	-6.3	-23.2
Cc1ccc(CNC(=O)O[C@H]2CC[C@@]34CCCN3C(=O)CCC[C@H]4[C@H]2C)o1	3.4	/	/	/	/	/	/
Cc1ccc(OC(=O)c2sc(Cl)nc2C)cc1C	21.5*	8.6	-11.4	1.6	-0.6	0.0	-6.2
SMILES	sPLA2-III inh	Calb FLC	ASAP1 inh	ARFGAP1 inh	SKKanGAS inh	sPLA2 confirm	535nm interf	others
Cc1ccc(NC(=O)CCC(=O)N/N=C/c2cc([N+](=O)[O-])ccc2O)cc1	-6.8	6.4	4.5	9.7	3.5	/	/
CCOC(=O)CSc1ccc(C(=O)NCCN2CCOCC2)cc1[N+](=O)[O-]	10.7	-1.0	5.0	14.0	-0.9	/	/
COC(=O)c1c(NC(=O)CSc2nc3ccccc3c(=O)n2Cc2ccco2)sc(C)c1C	19.4*	-3.6	10.5	-2.2	8.3	0.5	-0.4
Clc1ccc2nc(CSc3ncn[nH]3)cn2c1	-3.2	2.8	-9.1	0.5	6.2	/	/
COc1ccc(CCN2CCCn3c2nc2c3c(=O)n(CC(C)C)c(=O)n2C)cc1OC	24.1*	-5.6	9.9	0.3	1.9	12.8	-16.9
CCC(C)[C@@H](C(=O)NCC1CCC(C(=O)O)CC1)n1nnc2ccccc2c1=O (stereo partly specified)	19.7*	-0.6	-12.8	-6.6	-0.8	2.2	-4.3
Cc1nn2c(CN(C(=O)COc3ccccc3)c3ccccc3)nnc2c2ccccc12	14.4	-25.4	-3.5	16.0	4.3	/	/
CCCC[C@H]1C2CC(OC(=O)Nc3ccccc3OC)C(C2)[C@H]2CCCCN21 (stereo partly specified)	5.4	/	/	/	/	/	/
Cc1cc(C)c(-c2c(O)c3c(n(C)c2=O)CC(C)(C)CC3=O)c(C)c1	21.4*	-7.7	8.4	10.2	-3.7	-4.0	-1.7
O=S(=O)(c1ccc(F)cc1)N1CCCc2nc(-c3ccc(F)cc3)ccc21	0.3	/	-13.0	-2.1	/	/	/
COc1ccc2nc(Nc3nc4cc5c(cc4s3)OCO5)sc2c1	23.2*	3.3	2.3	9.7	84.2*	36.7*	4.8	535nm interf DR=>122
CN(C)c1[nH]c(=O)c(C#N)c2c1CCN2Cc1ccccc1	0.7	2.5	-2.4	-3.0	5.3	/	/
CCC1=NN(C(=O)c2ccc(C)cc2)C(O)(c2ccc(Br)cc2)C1 (stereo unspecified)	-3.9	-17.7	6.7	-2.7	-3.5	/	/
CCOC(=O)C1=C(C)NC(=O)NC1c1ccc(N(CC)CC)cc1 (stereo unspecified)	20.0*	-7.4	-0.8	-5.1	-0.4	6.5	-4.6
C[C@H]1C(c2ccccc2F)O[C@]2(C[C@H](O)c3c(ccc4ccccc34)O2)C[C@@H]1O (stereo partly specified)	-28.0	/	/	/	/	/	/
CCC(=O)NC(=S)NNC(=O)c1ccccc1[N+](=O)[O-]	-3.9	-7.0	-1.5	-7.9	-1.2	/	/
CN1C(=O)C[C@@](C#N)(C(=O)N2CCCC2)[C@H]1c1ccccc1	-1.4	/	/	/	/	/	/
COc1cc(C=NCC2OCCc3ccccc32)cc(OC)c1 (stereo unspecified)	20.2*	0.5	17.0	5.3	-7.2	0.1	-3.8
Cc1ccc2c(c1)c1c3n2CCN(CC#N)C3CCC1 (stereo unspecified)	21.6*	-21.2	0.9	-7.4	-0.8	10.8	-5.2
O=C(NNC(=S)Nc1ccccc1)c1ccc2ncccc2c1	24.0*	26.5	17.3	-2.3	0.2	30.2*	-2.9	535nm interf DR=>122
COC(=O)c1nc(-c2ccc(C)cc2)[nH]c1C(C)(C)C	15.8	/	-2.0	-7.6	/	/	/
Cc1c(C(=O)NNC(=S)Nc2cccc(Cl)c2)nnn1-c1ccccc1	31.3*	8.8	1.4	-1.9	11.3	34.1*	9.3*
CCOC(=O)c1sc(=S)n(-c2ccccc2)c1N	6.9	-4.5	-0.6	-3.3	-3.9	/	/
COc1ccccc1NC(=O)c1ccc(SCC(=O)NCc2ccccc2Cl)c([N+](=O)[O-])c1	21.0*	4.0	9.5	2.5	18.1	7.6	-2.2
